Experiments:
[1] = Concentration of drug required to reduce V-79 cell survival to 50% of controls in a SRB assay; type: functional, cell-based; settings: Cricetulus griseus, V79
Summary of the method: (§1)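 V-79 cells (about 7 × 10³ per 100 μL) preincubated 24 h, then exposed to drug for 3 h under oxic conditions. Washed 5× with HBSS and grown 48 h more. Fixed with TCA and stained with SRB. Bound dye dissolved in 10 mM Tris, spotted on TLC and read by video densitometry. IC50 is the mean of triplicates in one experiment. Ratio is IC50 of sulfide over sulfoxide or sulfone.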

[2] = Relative cytotoxicity is expressed as the ratio of the IC50 values of the corresponding sulfide to sulfoxide or to sulfone; type: functional, Cricetulus griseus; summary of the method: as §1
[3] = Concentration required to reduce cell survival to 10% of controls using V-79 cells in the clonogenic assay, in aerobic conditions; type: functional; settings: Cricetulus griseus, V79
Summary of the method: (§2)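 V-79 cells (500 000 per bottle) grown 20 h in MEM with 10% FBS. Hypoxic set gassed 2 h at 37 °C with humidified 95% N2/5% CO2. Drug in ethanol/water or DMF injected through septa. Exposure 3 h under air or hypoxia. Cells trypsinised, counted by trypan blue, 500 plated in triplicate for 6–8 days. Colonies stained with crystal violet, survival relative to solvent control.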

[4] = Hypoxic selectivity expressed as the ratio of IC50 values in air and nitrogen; type: functional
[5] = Concentration required to reduce cell survival to 10% of controls using V-79 cells in the clonogenic assay, in anaerobic conditions (hypoxic conditions); type: functional; settings: Cricetulus griseus, V79; summary of the method: as §2
Rattus norvegicus [6] = organism: Rattus norvegicus; assay: Bioreduction experiment was conducted by incubation of the sulfoxides with rat liver S-9 fractions in anaerobic conditions (N2, without cofactors); type: functional; set-up: concentration or dose not given beside the values
Summary of the method: (§3)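 Rat liver S-9 fraction incubated with sulfoxide at 37 °C for 30 min with shaking. Aerobic vials were left open to air. Anaerobic vials were purged with N2 for 10 min before the compound was injected. Cofactor was NADPH, benzaldehyde, 2-hydroxypyrimidine or acetaldehyde, or none. Controls were boiled S-9 and S-9 without cofactors. For menadione, S-9 was preincubated aerobically with 1 equiv for 30 min, then benzaldehyde was added. Sulfide or sulfone was measured by HPLC or TLC densitometry.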

Rattus norvegicus [7] = organism: Rattus norvegicus; assay: Bioreduction experiment was conducted by incubation of the sulfoxides with rat liver S-9 fractions in anaerobic conditions N2); type: functional; summary of the method: as §3
Rattus norvegicus [8] = organism: Rattus norvegicus; assay: Reduction potential (SCE) determined by differential pulse polarography of the sulfoxides […]; type: functional
Rattus norvegicus [9] = organism: Rattus norvegicus; assay: Bioreduction experiment was conducted by incubation of the sulfoxides with rat liver S-9 fractions in anaerobic conditions (N2, benzaldehyde); type: functional; set-up: concentration or dose not given beside the values; summary of the method: as §3
Rattus norvegicus [10] = organism: Rattus norvegicus; assay: Bioreduction experiment was conducted by incubation of the sulfoxides with rat liver S-9 fractions in aerobic conditions(air ); type: functional; summary of the method: as §3
Rattus norvegicus [11] = organism: Rattus norvegicus; assay: Bioreduction experiment was conducted by incubation of the sulfoxides with rat liver S-9 fractions in aerobic conditions(air, benzaldehyde); type: functional; summary of the method: as §3
Rattus norvegicus [12] = organism: Rattus norvegicus; assay: Bioreduction experiment was conducted by incubation of the sulfoxides with rat liver S-9 fractions in anaerobic conditions (N2); type: functional; summary of the method: as §3
Rattus norvegicus [13] = organism: Rattus norvegicus; assay: Bioreduction experiment was conducted by incubation of the sulfoxides with rat liver S-9 fractions in anaerobic conditions(N2, without cofactors); type: functional; summary of the method: as §3
Rattus norvegicus [14] = organism: Rattus norvegicus; assay: Bioreduction experiment was conducted by incubation of the sulfoxides with rat liver S-9 fractions in aerobic conditions(air, NADPH); type: functional; summary of the method: as §3
Rattus norvegicus [15] = organism: Rattus norvegicus; assay: Bioreduction experiment was conducted by incubation of the sulfoxides with rat liver S-9 fractions in anaerobic conditions(N2, menadione); type: functional; summary of the method: as §3
Rattus norvegicus [16] = organism: Rattus norvegicus; assay: Bioreduction experiment was conducted by incubation of the sulfoxides with rat liver S-9 fractions in aerobic conditions(air without cofactors); type: functional; summary of the method: as §3
Rattus norvegicus [17] = organism: Rattus norvegicus; assay: Bioreduction experiment was conducted by incubation of the sulfoxides with rat liver S-9 fractions in anaerobic conditions (N2 2-hydroxypyrimidine); type: functional; summary of the method: as §3

Work on `Cl.ClCCN(CCCl)c1ccc(Sc2ccc(Nc3c4ccccc4nc4ccccc34)cc2)cc1` yielded an IC50 [1] of 1.93 µM and a Cytotoxicity [2] of 1.
`Nc1ccc(Sc2ccc(N(CCCl)CCCl)cc2)cc1` showed an IC50 [1] of 2.49 µM and a Cytotoxicity [2] of 1.
`[O-][S+](c1ccccc1)c1ccc(N(CCCl)CCCl)cc1` (configuration not stated) showed an IC90 [3] of 2010 µM, a Selectivity [4] of 11 and an IC90 [5] of 189 µM.
For `[O-][s+]1c2ccccc2c2ccccc21`, the Bioreduction (Rattus norvegicus [6]) was 0%, the Bioreduction (Rattus norvegicus [7]) was 0% and the E (Rattus norvegicus [8]) was 1.82 -V. It also gave a Bioreduction (Rattus norvegicus [9]) of 4.4%.
Work on `O=[N+]([O-])c1ccc(Sc2ccc(N(CCCl)CCCl)cc2)cc1` yielded an IC50 [1] of 2.25 µM and a Cytotoxicity [2] of 1.
`[O-][S+](c1ccc(NCCCl)cc1)c1ccc(NCCCl)cc1` gave an IC90 [3] of 1580 µM, a Selectivity [4] of 0.7 and an IC90 [5] of 2210 µM.
With `[O-][S+](c1ccc(N(CCCl)CCCl)cc1)c1ccc(N(CCCl)CCCl)cc1` the Bioreduction (Rattus norvegicus [10]) was 0%, the Bioreduction (Rattus norvegicus [11]) was 0% and the Bioreduction (Rattus norvegicus [12]) was 0%. The Bioreduction (Rattus norvegicus [13]) was 0%, the Bioreduction (Rattus norvegicus [14]) was 0% and the Bioreduction (Rattus norvegicus [15]) was 0%. For the same compound, the E (Rattus norvegicus [8]) was 2.63 -V, the Bioreduction (Rattus norvegicus [16]) was 0% and the IC90 [3] was 3090 µM. For the same compound, the Selectivity [4] was 17 and the IC90 [5] was 184 µM.
For `[O-][s+]1c2ccc(N(CCCl)CCCl)cc2c2cc(N(CCCl)CCCl)ccc21`, the Bioreduction (Rattus norvegicus [12]) was 0%, the Bioreduction (Rattus norvegicus [6]) was 0.6% and the E (Rattus norvegicus [8]) was 1.96 -V. For the same compound, the Bioreduction (Rattus norvegicus [17]) was 0.33%, the Bioreduction (Rattus norvegicus [9]) was 0.6% and the IC90 [3] was 4670 µM. For the same compound, the Selectivity [4] was 3 and the IC90 [5] was 1520 µM.
With `O=[N+]([O-])c1ccc(S(=O)(=O)c2ccc(N(CCCl)CCCl)cc2)cc1` the IC50 [1] was 26.7 µM and the Cytotoxicity [2] was 0.08.
